Measured values as given in ChEMBL document CHEMBL3124924, “Bifunctional ethyl 2-amino-4-methylthiazole-5-carboxylate derivatives: synthesis and in vitro biological evaluation as antimicrobial and anticancer agents” (2014).
In brackets after ≈: the same amount, converted by molar mass.

tested on: Escherichia coli; experiment: Antibacterial activity against Escherichia coli ATCC 25922 assessed as growth inhibition at 1 mg/mL after 24 hrs by agar-cup diffusion method; format: functional; conditions: ATCC 25922, 24 h, read-out: DIZ
Procedure, shortened: (§1)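 Agar-cup diffusion: 1 mL of 6 h broth culture seeded per 100 mL molten sterile agar at 45 °C and poured into plates. 8 mm cups cut, each filled with 0.1 mL of 1 mg/mL test solution. Incubated 37 °C for 24 h, 48 h for C. albicans. DMSO control per organism. Inhibition zone diameter in mm, mean of three measurements.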

| Compound | zone of inhibition at 1000 µg/mL [mm] |
| --- | --- |
| CCOC(=O)c1sc(NS(=O)(=O)c2ccccc2)nc1C | > 13 |

tested on: Bacillus spizizenii; experiment: Antibacterial activity against Bacillus subtilis ATCC 6633 assessed as growth inhibition at 1 mg/mL after 24 hrs by agar-cup diffusion method; format: functional; conditions: ATCC 6633, 24 h, read-out: DIZ; procedure, shortened: as §1

| Compound | zone of inhibition at 1000 µg/mL [mm] |
| --- | --- |
| CCOC(=O)c1sc(NS(=O)(=O)c2ccccc2)nc1C | > 13 |

tested on: SNB-75; experiment: Cytotoxicity against human SNB75 cells assessed as growth inhibition at 10 uM after 48 hrs by SRB assay; format: functional; conditions: SNB-75, 48 h, read-out: GI
Procedure, shortened: (§2)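 NCI-60 one-dose primary screen run by the NCI Drug Evaluation Branch across the full 60-line panel. Single high-dose treatment with 48 h continuous drug exposure. Cell growth estimated by sulforhodamine B protein staining. Results given as percent growth of treated cells and expressed as percentage growth inhibition.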

| Compound | inhibition of growth at 10 µM [%] |
| --- | --- |
| CCOC(=O)c1sc(NS(=O)(=O)c2ccccc2)nc1C | 3.91 |

tested on: SF-268; experiment: Cytotoxicity against human SF268 cells assessed as growth inhibition at 10 uM after 48 hrs by SRB assay; format: functional; conditions: SF-268, 48 h, read-out: GI; procedure, shortened: as §2

| Compound | inhibition of growth at 10 µM [%] |
| --- | --- |
| CCOC(=O)c1sc(NS(=O)(=O)c2ccccc2)nc1C | < 10 |

tested on: PC-3; experiment: Cytotoxicity against human PC3 cells assessed as growth inhibition at 10 uM after 48 hrs by SRB assay; format: functional; conditions: PC-3, 48 h, read-out: GI; procedure, shortened: as §2

| Compound | inhibition of growth at 10 µM [%] |
| --- | --- |
| CCOC(=O)c1sc(NS(=O)(=O)c2ccccc2)nc1C | < 10 |

tested on: UACC-62; experiment: Cytotoxicity against human UACC62 cells assessed as growth inhibition at 10 uM after 48 hrs by SRB assay; format: functional; conditions: UACC-62, 48 h, read-out: GI; procedure, shortened: as §2

| Compound | inhibition of growth at 10 µM [%] |
| --- | --- |
| CCOC(=O)c1sc(NS(=O)(=O)c2ccccc2)nc1C | < 10 |

tested on: SK-MEL-2; experiment: Cytotoxicity against human SK-MEL-2 cells assessed as growth inhibition at 10 uM after 48 hrs by SRB assay; format: functional; conditions: SK-MEL-2, 48 h, read-out: GI; procedure, shortened: as §2

| Compound | inhibition of growth at 10 µM [%] |
| --- | --- |
| CCOC(=O)c1sc(NS(=O)(=O)c2ccccc2)nc1C | 97.5 |

tested on: not listed separately; experiment: Cytotoxicity against human UO31 cells assessed as growth inhibition at 10 uM after 48 hrs by SRB assay; format: functional; conditions: UO-31, 48 h, read-out: GI; procedure, shortened: as §2

| Compound | inhibition of growth at 10 µM [%] |
| --- | --- |
| CCOC(=O)c1sc(NS(=O)(=O)c2ccccc2)nc1C | 13 |

tested on: RPMI-8226; experiment: Cytotoxicity against human RPMI8226 cells assessed as growth inhibition at 10 uM after 48 hrs by SRB assay; format: functional; conditions: RPMI-8226, 48 h, read-out: GI; procedure, shortened: as §2

| Compound | inhibition of growth at 10 µM [%] |
| --- | --- |
| CCOC(=O)c1sc(NS(=O)(=O)c2ccccc2)nc1C | < 10 |

tested on: MOLT-4; experiment: Cytotoxicity against human MOLT4 cells assessed as growth inhibition at 10 uM after 48 hrs by SRB assay; format: functional; conditions: MOLT-4, 48 h, read-out: GI; procedure, shortened: as §2

| Compound | inhibition of growth at 10 µM [%] |
| --- | --- |
| CCOC(=O)c1sc(NS(=O)(=O)c2ccccc2)nc1C | 24.4 |

tested on: CCRF-CEM; experiment: Cytotoxicity against human CCRF-CEM cells assessed as growth inhibition at 10 uM after 48 hrs by SRB assay; format: functional; conditions: read-out: GI; procedure, shortened: as §2

| Compound | inhibition of growth at 10 µM [%] |
| --- | --- |
| CCOC(=O)c1sc(NS(=O)(=O)c2ccccc2)nc1C | < 10 |

tested on: IGROV-1; experiment: Cytotoxicity against human IGROV1 cells assessed as growth inhibition at 10 uM after 48 hrs by SRB assay; format: functional; conditions: IGROV-1, 48 h, read-out: GI; procedure, shortened: as §2

| Compound | inhibition of growth at 10 µM [%] |
| --- | --- |
| CCOC(=O)c1sc(NS(=O)(=O)c2ccccc2)nc1C | 93.1 |

tested on: T47D; experiment: Cytotoxicity against human T47D cells assessed as growth inhibition at 10 uM after 48 hrs by SRB assay; format: functional; conditions: read-out: GI; procedure, shortened: as §2

| Compound | inhibition of growth at 10 µM [%] |
| --- | --- |
| CCOC(=O)c1sc(NS(=O)(=O)c2ccccc2)nc1C | < 10 |

tested on: MDA-MB-468; experiment: Cytotoxicity against human MDA-MB-468 cells assessed as growth inhibition at 10 uM after 48 hrs by SRB assay; format: functional; conditions: MDA-MB-468, 48 h, read-out: GI; procedure, shortened: as §2

| Compound | inhibition of growth at 10 µM [%] |
| --- | --- |
| CCOC(=O)c1sc(NS(=O)(=O)c2ccccc2)nc1C | < 10 |

tested on: not listed separately; experiment: Cytotoxicity against human NCI-ADR-RES cells assessed as growth inhibition at 10 uM after 48 hrs by SRB assay; format: functional; conditions: read-out: GI; procedure, shortened: as §2

| Compound | inhibition of growth at 10 µM [%] |
| --- | --- |
| CCOC(=O)c1sc(NS(=O)(=O)c2ccccc2)nc1C | < 10 |

tested on: MCF7; experiment: Cytotoxicity against human MCF7 cells assessed as growth inhibition at 10 uM after 48 hrs by SRB assay; format: functional; conditions: MCF7, 48 h, read-out: GI; procedure, shortened: as §2

| Compound | inhibition of growth at 10 µM [%] |
| --- | --- |
| CCOC(=O)c1sc(NS(=O)(=O)c2ccccc2)nc1C | < 10 |

tested on: SW-620; experiment: Cytotoxicity against human SW620 cells assessed as growth inhibition at 10 uM after 48 hrs by SRB assay; format: functional; conditions: SW-620, 48 h, read-out: GI; procedure, shortened: as §2

| Compound | inhibition of growth at 10 µM [%] |
| --- | --- |
| CCOC(=O)c1sc(NS(=O)(=O)c2ccccc2)nc1C | < 10 |

tested on: HT-29; experiment: Cytotoxicity against human HT-29 cells assessed as growth inhibition at 10 uM after 48 hrs by SRB assay; format: functional; conditions: HT-29, 48 h, read-out: GI; procedure, shortened: as §2

| Compound | inhibition of growth at 10 µM [%] |
| --- | --- |
| CCOC(=O)c1sc(NS(=O)(=O)c2ccccc2)nc1C | < 10 |

tested on: HCC 2998; experiment: Cytotoxicity against human HCC2998 cells assessed as growth inhibition at 10 uM after 48 hrs by SRB assay; format: functional; conditions: HCC 2998, 48 h, read-out: GI; procedure, shortened: as §2

| Compound | inhibition of growth at 10 µM [%] |
| --- | --- |
| CCOC(=O)c1sc(NS(=O)(=O)c2ccccc2)nc1C | 72.5 |

tested on: NCI-H522; experiment: Cytotoxicity against human NCI-H522 cells assessed as growth inhibition at 10 uM after 48 hrs by SRB assay; format: functional; conditions: NCI-H522, 48 h, read-out: GI; procedure, shortened: as §2

| Compound | inhibition of growth at 10 µM [%] |
| --- | --- |
| CCOC(=O)c1sc(NS(=O)(=O)c2ccccc2)nc1C | < 10 |

tested on: NCI-H322M; experiment: Cytotoxicity against human NCI-H322M cells assessed as growth inhibition at 10 uM after 48 hrs by SRB assay; format: functional; conditions: read-out: GI; procedure, shortened: as §2

| Compound | inhibition of growth at 10 µM [%] |
| --- | --- |
| CCOC(=O)c1sc(NS(=O)(=O)c2ccccc2)nc1C | < 10 |

tested on: HOP-92; experiment: Cytotoxicity against human HOP92 cells assessed as growth inhibition at 10 uM after 48 hrs by SRB assay; format: functional; conditions: HOP-92, 48 h, read-out: GI; procedure, shortened: as §2

| Compound | inhibition of growth at 10 µM [%] |
| --- | --- |
| CCOC(=O)c1sc(NS(=O)(=O)c2ccccc2)nc1C | < 10 |

tested on: Pseudomonas aeruginosa; experiment: Bactericidal activity against Pseudomonas aeruginosa ATCC 27853 after 18 hrs; format: functional; conditions: ATCC 27853, 18 h
Procedure, shortened: (§3)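 Continuation of the broth-dilution MIC test. A loopful from each tube without visible growth spread on a quarter of a Mueller-Hinton agar plate and incubated 18 h. Lowest concentration giving no growth on subculture taken as the MBC.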

| Compound | MBC [µg/mL] |
| --- | --- |
| CCOC(=O)c1sc(NS(=O)(=O)c2ccccc2)nc1C | 200 (≈ 613 µM) |

tested on: Pseudomonas aeruginosa; experiment: Antibacterial activity against Pseudomonas aeruginosa ATCC 27853 assessed as growth inhibition after 48 hrs by two-fold serial dilution assay; format: functional; conditions: ATCC 27853, 48 h
Procedure, shortened: (§4)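 Twofold serial broth dilution run on compounds giving inhibition zones of 13 mm or more. Organisms pre-grown in suitable broth at 37 °C, 24 h for bacteria and 48 h for fungi. Dilution series 200, 100, 50, 25, 12.5, 6.25. Each 5 mL tube inoculated with 0.1 mL and incubated 37 °C for 48 h. Tubes scored for presence or absence of growth.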

| MIC [µg/mL] | Compound |
| --- | --- |
| 100 (≈ 306 µM) | CCOC(=O)c1sc(NS(=O)(=O)c2ccccc2)nc1C |

tested on: Escherichia coli; experiment: Bactericidal activity against Escherichia coli ATCC 25922 after 18 hrs; format: functional; conditions: ATCC 25922, 18 h; procedure, shortened: as §3

| Compound | MBC [µg/mL] |
| --- | --- |
| CCOC(=O)c1sc(NS(=O)(=O)c2ccccc2)nc1C | 50 (≈ 153 µM) |

tested on: Escherichia coli; experiment: Antibacterial activity against Escherichia coli ATCC 25922 assessed as growth inhibition after 48 hrs by two-fold serial dilution assay; format: functional; conditions: ATCC 25922, 48 h; procedure, shortened: as §4

| MIC [µg/mL] | Compound |
| --- | --- |
| 50 (≈ 153 µM) | CCOC(=O)c1sc(NS(=O)(=O)c2ccccc2)nc1C |

tested on: Bacillus spizizenii; experiment: Bactericidal activity against Bacillus subtilis ATCC 6633 after 18 hrs; format: functional; conditions: ATCC 6633, 18 h; procedure, shortened: as §3

| Compound | MBC [µg/mL] |
| --- | --- |
| CCOC(=O)c1sc(NS(=O)(=O)c2ccccc2)nc1C | 100 (≈ 306 µM) |

tested on: Bacillus spizizenii; experiment: Antibacterial activity against Bacillus subtilis ATCC 6633 assessed as growth inhibition after 48 hrs by two-fold serial dilution assay; format: functional; conditions: ATCC 6633, 48 h; procedure, shortened: as §4

| MIC [µg/mL] | Compound |
| --- | --- |
| 100 (≈ 306 µM) | CCOC(=O)c1sc(NS(=O)(=O)c2ccccc2)nc1C |

tested on: Staphylococcus aureus; experiment: Bactericidal activity against Staphylococcus aureus ATCC 6538 after 18 hrs; format: functional; conditions: ATCC 6538, 18 h; procedure, shortened: as §3

| Compound | MBC [µg/mL] |
| --- | --- |
| CCOC(=O)c1sc(NS(=O)(=O)c2ccccc2)nc1C | 25 (≈ 76.6 µM) |

tested on: Staphylococcus aureus; experiment: Antibacterial activity against Staphylococcus aureus ATCC 6538 assessed as growth inhibition after 48 hrs by two-fold serial dilution assay; format: functional; conditions: ATCC 6538, 48 h; procedure, shortened: as §4

| MIC [µg/mL] | Compound |
| --- | --- |
| 25 (≈ 76.6 µM) | CCOC(=O)c1sc(NS(=O)(=O)c2ccccc2)nc1C |

tested on: Staphylococcus aureus; experiment: Antibacterial activity against Staphylococcus aureus ATCC 6538 assessed as growth inhibition at 1 mg/mL after 24 hrs by agar-cup diffusion method; format: functional; conditions: ATCC 6538, 24 h, read-out: DIZ; procedure, shortened: as §1

| Compound | zone of inhibition at 1000 µg/mL [mm] |
| --- | --- |
| CCOC(=O)c1sc(NS(=O)(=O)c2ccccc2)nc1C | > 13 |

tested on: Pseudomonas aeruginosa; experiment: Antibacterial activity against Pseudomonas aeruginosa ATCC 27853 assessed as growth inhibition at 1 mg/mL after 24 hrs by agar-cup diffusion method; format: functional; conditions: ATCC 27853, 24 h, read-out: DIZ; procedure, shortened: as §1

| Compound | zone of inhibition at 1000 µg/mL [mm] |
| --- | --- |
| CCOC(=O)c1sc(NS(=O)(=O)c2ccccc2)nc1C | > 13 |
